The target of data set [1] is T1, Human immunodeficiency virus type 1 integrase (Human immunodeficiency virus 1, UniProt Q7ZJM1). The experiment in a line: Inhibition of wild-type HIV1 integrase strand transfer activity. Summed up: (§1)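 Recombinant wild-type HIV-1 integrase (200 nM final) preincubated with inhibitor for 30 min at 30 °C in 25 mM MOPS pH 7.2 with 50 mM NaCl, 7.5 mM MnCl2, 10% DMSO, BSA and thiols. Then 20 nM 5′-³²P-labeled 21-mer duplex substrate (21top/21bot) was added for 1 h. Quenched in formamide dye and resolved on denaturing 20% polyacrylamide–urea gel. Selectivity index = IC50(3′-processing)/IC50(strand transfer).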
T1 sequence (Q7ZJM1 whole entry): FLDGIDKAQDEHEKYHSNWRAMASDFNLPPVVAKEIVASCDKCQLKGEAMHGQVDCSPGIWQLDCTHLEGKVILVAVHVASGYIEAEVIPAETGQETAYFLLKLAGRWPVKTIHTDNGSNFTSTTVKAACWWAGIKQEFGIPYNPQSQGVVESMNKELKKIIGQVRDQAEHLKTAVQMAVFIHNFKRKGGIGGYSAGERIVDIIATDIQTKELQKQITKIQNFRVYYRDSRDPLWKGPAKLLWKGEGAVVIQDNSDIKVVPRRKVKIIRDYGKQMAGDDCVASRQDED

Data set [2] addresses T1, Human immunodeficiency virus type 1 integrase. The experiment in a line: Inhibition of wild-type HIV1 integrase 3'-end processing activity. In a few lines: as §1
In data set [3] the target is Human immunodeficiency virus type 1 integrase (Human immunodeficiency virus 1) (UniProt Q7ZJM1). The experiment in a line: Selectivity index, ratio of IC50 for wild-type HIV1 integrase 3'-end processing activity to IC50 for wild-type HIV1 integrase strand transfer activity. In a few lines:
as §1

The nature of data set [4]: Cytotoxicity against human HCT 116 cells after 72 hrs by MTT assay. Format: cell-based. To be noted: hct-116, 72 h. In a few lines: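 HCT-116 monolayers were seeded at 8 × 10³ cells/well and attached overnight. Compounds in RPMI-1640 with 10% […] were added at a single final concentration of 10 and exposed for 72 h. MTT was then added for 4 h, crystals were dissolved in DMSO, and absorbance was read at 570 nm against blanks.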
(In general: Tetrazolium dyes change colour on reduction, which living cells bring about.)

The next data set relates to HCT-116 (Homo sapiens). Briefly: Cytotoxicity against human HCT 116 cells by MTT assay.

Active and inactive are the calls of the source. The calls are words filed in the database; no cut-off is given here.

Sequence of Human immunodeficiency virus type 1 integrase (Human immunodeficiency virus 1) (Q7ZJM1 as listed by the source): as the sequence (Q7ZJM1 whole entry) above

Consider `Cc1cc(O)c(C(=O)/C=C/c2ccc(N(C)C)s2)c(=O)o1`, for which the IC50 (commonly the concentration at which inhibition is half-maximal) worked out at 11 µM in data set [1] and 19 µM in data set [2]. Further, the Ratio IC50 in data set [3] amounted to 1.8. The same compound returned an Activity in data set [4] greater than 10 µM.
In the case of `COc1ccc(Br)cc1/C=C/C(=O)c1c(O)cc(/C=C/c2ccc(N(C)C)cc2)oc1=O`, the IC50 in data set [1] was 100 µM; in data set [2], greater than 100 µM. This compound came in with an Activity in data set [4] greater than 10 µM.
For `Cc1cc(O)c(C(=O)/C=C/c2ccc(Br)cc2)c(=O)o1` the same measures were greater than 100 µM, greater than 100 µM and greater than 10 µM.
For `CN(C)c1ccc(/C=C/C(=O)c2c(O)cc(/C=C/c3ccc(N(C)C)cc3)oc2=O)cc1` the same measures were greater than 100 µM, greater than 100 µM and greater than 10 µM.
In the same order, the values of `CN(C)c1ccc(/C=C/C2=[O+][B-](F)(F)Oc3cc(/C=C/c4ccc(N(C)C)cc4)oc(=O)c32)cc1` are greater than 100 µM, greater than 100 µM and greater than 10 µM.
On to `Cc1cc2c(c(=O)o1)C(/C=C/C=C1/N(C)c3ccccc3C1(C)C)=[O+][B-](F)(F)O2`, for which the half-maximal inhibitory concentration (IC50) in data set [1] and in data set [2] was greater than 100 µM in each case. Further, the Activity in data set [4] is greater than 10 µM.
In the case of `COc1ccc(Br)cc1/C=C/C1=[O+][B-](F)(F)Oc2cc(/C=C/c3ccc(N(C)C)cc3)oc(=O)c21`, the IC50 in data set [1] and in data set [2] was greater than 100 µM each time. Further, in data set [4], the Activity was greater than 10 µM.
Turning to `Cc1cc2c(c(=O)o1)C(/C=C/c1ccc(N(C)C)cc1)=[O+][B-](F)(F)O2`, the results for the 50% inhibitory concentration (IC50) in data set [1] and in data set [2] were 56 µM and greater than 100 µM, respectively. Besides, in data set [3], the Ratio IC50 is greater than 1.8. Further, the Activity in data set [4] is greater than 10 µM.
For `Cc1cc2c(c(=O)o1)C(/C=C/C=C/c1ccc(N(C)C)cc1)=[O+][B-](F)(F)O2`, the IC50 in data set [1] was 100 µM; in data set [2], greater than 100 µM. For the same compound, in data set [4], the Activity is greater than 10 µM.
In the same order, the values of `COc1ccc(/C=C/C2=[O+][B-](F)(F)Oc3cc(/C=C/c4ccc(N(C)C)cc4)oc(=O)c32)cc1` are greater than 100 µM, greater than 100 µM and greater than 10 µM.
On to `CC[NH+](CC)CC.Cc1cc2c(c(=O)o1)C(/C=C/C=C1\O[B-](F)(F)Oc3cc(C)oc(=O)c31)=[O+][B-](F)(F)O2`, for which the concentration for half-maximal inhibition (IC50) in data set [1] stood at 7 µM; in data set [2] it was 13 µM. Also, in data set [3], the Ratio IC50 is 1.9. The Activity in data set [4] is greater than 10 µM. Further, in the data set with HCT-116 (Homo sapiens), the result was inactive.
In the same order, the values of `Cc1cc2c(c(=O)o1)C(/C=C/c1ccc(Br)s1)=[O+][B-](F)(F)O2` are 3 µM, 9 µM, 3.2, greater than 10 µM and “inactive”.
For `COc1ccc(/C=C/C(=O)c2c(O)cc(/C=C/c3ccc(N(C)C)cc3)oc2=O)cc1`, the concentration for half-maximal inhibition (IC50) in data set [1] and in data set [2] was greater than 100 µM each time. In data set [4], this compound registered an Activity greater than 10 µM.
For the compound `Cc1cc(O)c(C(=O)/C=C/C=C2/N(C)c3ccccc3C2(C)C)c(=O)o1`, the half-maximal inhibitory concentration (IC50) in data set [1] and in data set [2] was greater than 100 µM in each case. This compound had an Activity in data set [4] greater than 10 µM.
With `COc1ccc(/C=C/C=C/C2=[O+][B-](F)(F)Oc3cc(C)oc(=O)c32)cc1`, the half-inhibitory concentration (IC50) in data set [1] amounted to 4 µM; in data set [2], 11 µM. The Ratio IC50 in data set [3] is 2.5. Further, the Activity in data set [4] was greater than 10 µM. Also, the result in the data set with HCT-116 (Homo sapiens) was inactive.
On to `Cc1cc2c(c(=O)o1)C(/C=C/c1ccc(F)cc1)=[O+][B-](F)(F)O2`, for which the concentration for half-maximal inhibition (IC50) in data set [1] stood at 16 µM; in data set [2], 9 µM. The Ratio IC50 in data set [3] stood at 0.6. Also, the Activity in data set [4] is greater than 10 µM.
Consider `Cc1cc2c(c(=O)o1)C(/C=C/c1ccc(N(C)C)s1)=[O+][B-](F)(F)O2`, for which the IC50 in data set [1] and in data set [2] was greater than 100 µM throughout. In addition, in data set [4], the Activity is greater than 10 µM.
For the compound `COc1ccc(/C=C/C=C/C(=O)c2c(O)cc(C)oc2=O)cc1`, the 50% inhibitory concentration (IC50) was 39 µM in data set [1] and greater than 100 µM in data set [2]. The Ratio IC50 in data set [3] was greater than 2.6. In addition, in data set [4], the Activity was greater than 10 µM.
For the compound `Cc1cc2c(c(=O)o1)C(/C=C/c1ccc(Br)cc1)=[O+][B-](F)(F)O2`, the results for the IC50 in data set [1] and in data set [2] were 4 µM and 12 µM, respectively. Further, in data set [3], the Ratio IC50 is 3.3. The same compound yielded an Activity in data set [4] greater than 10 µM. Further, the result with HCT-116 (Homo sapiens) was inactive.
As for `Cc1cc(O)c(C(=O)/C=C/C=C/c2ccc(N(C)C)cc2)c(=O)o1`, the concentration for half-maximal inhibition (IC50) in data set [1] and in data set [2] was greater than 100 µM throughout. The compound also gave an Activity in data set [4] greater than 10 µM.
For the compound `Cc1cc(O)c(C(=O)/C=C/c2ccc(F)cc2)c(=O)o1`, the IC50 in data set [1] is greater than 100 µM; in data set [2] it was 64 µM. Further, in data set [3], the Ratio IC50 was less than 0.7. The same compound displayed an Activity in data set [4] greater than 10 µM.
In the same order, the values of `Cc1cc(O)c(C(=O)/C=C/c2ccc(Br)s2)c(=O)o1` are 23 µM, 65 µM, 2.8 and greater than 10 µM.
